Measurements published in ChEMBL document CHEMBL1125451, “Structure-activity studies of a novel bicyclic oxytocin antagonist” (J Med Chem, 1992).
Calls of active or inactive are those of the source. The rule behind the calls is not given here. Numbered stars: 1 amine (or outer) side, 2 acyl side, 3 side chain; on linkers, the order of the positions; unused ones are H or OH. Bridge positions count the residues as written; N and C are the ends. Square brackets hold non-standard residues; d marks the D form. Peptide text beside a SMILES is read from it. * marks the point of attachment. X1 = CC(C)(CC(=O)[*:1])S[*:2]; Mpa = O=C(O)CCS; For = O=C*

Legend:
Oxytocin receptor = biological target: T1, Oxytocin receptor (Rattus norvegicus, UniProt P70536); assay: In vitro Oxytocin receptor antagonistic activity against rat uterine strips; type: functional; settings: read-out: pA2 (converted)
T1 sequence (P70536 whole entry): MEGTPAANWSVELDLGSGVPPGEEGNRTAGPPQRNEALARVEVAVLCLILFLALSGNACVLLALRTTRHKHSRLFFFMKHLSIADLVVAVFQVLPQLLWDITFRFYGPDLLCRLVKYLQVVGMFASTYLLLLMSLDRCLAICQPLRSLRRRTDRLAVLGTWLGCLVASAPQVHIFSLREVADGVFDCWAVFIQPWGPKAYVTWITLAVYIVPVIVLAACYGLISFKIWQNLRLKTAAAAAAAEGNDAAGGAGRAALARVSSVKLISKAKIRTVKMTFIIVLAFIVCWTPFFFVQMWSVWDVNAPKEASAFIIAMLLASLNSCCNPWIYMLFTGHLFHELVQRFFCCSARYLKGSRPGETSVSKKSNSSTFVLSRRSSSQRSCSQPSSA
Outline: (§1)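 Isolated uterine strips from Wistar rats estrogenized 24-48 h beforehand, tested in Munsick's solution by the Holton method. Cumulative oxytocin dose-response curves were constructed, with antagonist added to the bath 1 min before the oxytocin curve was started. Antagonism expressed as pA2.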

Rattus norvegicus [1] = assay: (§2) In vivo pressor activity by vasopressin assay in rats; type: functional
Rattus norvegicus [2] = assay: (§3) In vivo oxytocin antagonistic activity […] was determined by galactogogic assay; type: functional
Rattus norvegicus [3] = assay: In vivo pressor activity by vasopressin assay in rats; o = inactive up to dose 2*10e-2; type: functional, organism-based
Rattus norvegicus [4] = species on record: Rattus norvegicus; assay: In vitro oxytocin antagonistic activity against rat uterine strips; o = inactive up to dose 2*10e-2; type: functional; outline: as §1
Rattus norvegicus [5] = assay: In vivo pressor activity by vasopressin assay in rats(inactive up to dose 2*10e-2); type: functional
Rattus norvegicus [6] = species on record: Rattus norvegicus; assay: In vitro oxytocin antagonistic activity against rat uterine strips; type: functional; settings: read-out: pA2 (converted); outline: as §1
Rattus norvegicus [7] = assay: as §2; type: functional, organism-based; settings: read-out: pA2 (converted)
Rattus norvegicus [8] = assay: as §3; type: functional, organism-based; settings: read-out: pA2 (converted)

Row | Compound | Activity (Rattus norvegicus [1]) [IU mg-1] | Activity (Rattus norvegicus [2]) [IU mg-1] | further results
1 | CC[C@H](C)[C@@H]1NC(=O)[C@H](Cc2ccc(O)cc2)NC(=O)CC(C)(C)SSC[C@@H](C(=O)N2CCC[C@H]2C(=O)N[C@@H](CCCCN)C(=O)NCC(N)=O)NC(=O)[C@H](CC(N)=O)NC(=O)[C@H](CCC(N)=O)NC1=O (YIQNCPKG-NH2; linker N-5 via X1) |  |  | Kb (Oxytocin receptor): 16.6 nM
2 | CC[C@H](C)[C@@H]1NC(=O)[C@H](Cc2ccc(O)cc2)NC(=O)CC(C)(C)SSC[C@@H](C(=O)N2CCC[C@H]2C(=O)N[C@@H](CCCCN)C(=O)NCC(N)=O)NC(=O)[C@H](CC(N)=O)NC(=O)[C@H](CCC(=O)O)NC1=O (YIENCPKG-NH2; linker N-5 via X1) [listing 1 of 2 here] |  |  | Kb (Oxytocin receptor): 1580 nM
3 | CC[C@H](C)[C@@H]1NC(=O)[C@H](Cc2ccc(O)cc2)NC(=O)CCSSC[C@@H]2NC(=O)[C@H](CC(N)=O)NC(=O)[C@H](CCC(=O)NCCCC[C@@H](C(=O)NCC(N)=O)NC(=O)[C@@H]3CCCN3C2=O)NC1=O ([Mpa]YIENCPKG-NH2; disulfide 1-6; lactam 4-8) [listing 1 of 2 here] | 0.1 |  | 
4 | CC[C@H](C)[C@@H]1NC(=O)[C@H](Cc2ccc(O)cc2)NC(=O)CCSSC[C@@H](C(=O)N2CCC[C@H]2C(=O)N[C@@H](CCCCN)C(=O)NCC(N)=O)NC(=O)[C@H](CC(N)=O)NC(=O)[C@H](CCC(N)=O)NC1=O | 368 | 272 | 
5 | CC[C@H](C)[C@@H]1NC(=O)[C@H](Cc2ccc(O)cc2)NC(=O)CCSSC[C@@H](C(=O)N2CCC[C@H]2C(=O)N[C@@H](CC(C)C)C(=O)NCC(N)=O)NC(=O)[C@H](CC(N)=O)NC(=O)[C@H](CCC(N)=O)NC1=O | 1.44 | 541 | 
6 | CC[C@@H](C)[C@@H]1NC(=O)[C@@H](Cc2ccc(O)cc2)NC(=O)CCSSC[C@@H](C(=O)N2CCC[C@@H]2C(=O)N[C@@H](CCCCNC=O)C(=O)NCC(N)=O)NC(=O)[C@H](CC(N)=O)NC(=O)[C@@H](CCC(=O)O)NC1=O |  |  | Activity (Rattus norvegicus [3]): inactive; Activity (Rattus norvegicus [4]): inactive
7 | CC[C@H](C)[C@@H]1NC(=O)[C@H](Cc2ccc(O)cc2)NC(=O)CCSSC[C@@H](C(=O)N2CCC[C@H]2C(=O)N[C@@H](CCCCNC=O)C(=O)NCC(N)=O)NC(=O)[C@H](CC(N)=O)NC(=O)[C@H](CCC(N)=O)NC1=O | 101.6 | 517 | 
8 | CC[C@H](C)[C@@H]1NC(=O)[C@H](Cc2ccc(O)cc2)NC(=O)CCSSC[C@@H](C(=O)N2CCC[C@H]2C(=O)N[C@@H](CCCCNC=O)C(=O)NCC(N)=O)NC(=O)[C@H](CC(N)=O)NC(=O)[C@H](CCC(=O)O)NC1=O |  | 8 | 
9 | CC[C@H](C)[C@@H]1NC(=O)[C@H](Cc2ccc(O)cc2)NC(=O)[C@@H](N)C(C)(C)SSC[C@@H](C(=O)N2CCC[C@H]2C(=O)N[C@@H](CC(C)C)C(=O)NCC(N)=O)NC(=O)[C@H](CC(N)=O)NC(=O)[C@H](CCC(N)=O)NC1=O |  |  | Activity (Rattus norvegicus [5]): 0 IU mg-1
10 | CC[C@H](C)[C@@H]1NC(=O)[C@H](Cc2ccc(O)cc2)NC(=O)CC(C)(C)SSC[C@@H](C(=O)N2CCC[C@H]2C(=O)N[C@@H](CCCCNC=O)C(=O)NCC(N)=O)NC(=O)[C@H](CC(N)=O)NC(=O)[C@H](CCC(=O)O)NC1=O (YIENCPK(For)G-NH2; linker N-5 via X1) |  |  | Kb (Rattus norvegicus [6]): 7940 nM
11 | CC[C@H](C)[C@@H]1NC(=O)[C@H](Cc2ccc(O)cc2)NC(=O)CC(C)(C)SSC[C@@H](C(=O)N2CCC[C@H]2C(=O)N[C@@H](CC(C)C)C(=O)NCC(N)=O)NC(=O)[C@H](CC(N)=O)NC(=O)[C@H](CCC(N)=O)NC1=O (YIQNCPLG-NH2; linker N-5 via X1) |  |  | Kb (Rattus norvegicus [7]): 537 nM; Kb (Rattus norvegicus [6]): 115 nM
12 | CC[C@H](C)[C@@H]1NC(=O)[C@H](Cc2ccc(O)cc2)NC(=O)CC(C)(C)SSC[C@@H](C(=O)N2CCC[C@H]2C(=O)N[C@@H](CCCCNC=O)C(=O)NCC(N)=O)NC(=O)[C@H](CC(N)=O)NC(=O)[C@H](CCC(N)=O)NC1=O (YIQNCPK(For)G-NH2; linker N-5 via X1) [listing 1 of 2 here] |  |  | Kb (Rattus norvegicus [7]): 631 nM; Kb (Rattus norvegicus [6]): 39.8 nM
13 | CC[C@H](C)[C@@H]1NC(=O)[C@H](Cc2ccc(O)cc2)NC(=O)CCSSC[C@@H]2NC(=O)[C@H](CC(N)=O)NC(=O)[C@H](CCC(=O)NCCCC[C@@H](C(=O)NCC(N)=O)NC(=O)[C@@H]3CCCN3C2=O)NC1=O ([Mpa]YIENCPKG-NH2; disulfide 1-6; lactam 4-8) [listing 2 of 2 here] |  |  | Kb (Oxytocin receptor): 6.31 nM; Kb (Rattus norvegicus [8]): 1000 nM
14 | CC[C@H](C)[C@@H]1NC(=O)[C@H](Cc2ccc(O)cc2)NC(=O)CC(C)(C)SSC[C@@H](C(=O)N2CCC[C@H]2C(=O)N[C@@H](CCCCNC=O)C(=O)NCC(N)=O)NC(=O)[C@H](CC(N)=O)NC(=O)[C@H](CCC(N)=O)NC1=O (YIQNCPK(For)G-NH2; linker N-5 via X1) [listing 2 of 2 here] |  | 1.1 | 
15 | CC[C@H](C)[C@@H]1NC(=O)[C@H](Cc2ccc(O)cc2)NC(=O)[C@@H](N)CSSC[C@@H](C(=O)N2CCC[C@H]2C(=O)N[C@@H](CC(C)C)C(=O)NCC(N)=O)NC(=O)[C@H](CC(N)=O)NC(=O)[C@H](CCC(N)=O)NC1=O [OXYTOCIN] | 3.1 | 450 | 
16 | CC[C@H](C)[C@@H]1NC(=O)[C@H](Cc2ccc(O)cc2)NC(=O)CC(C)(C)SSC[C@@H](C(=O)N2CCC[C@H]2C(=O)N[C@@H](CCCCN)C(=O)NCC(N)=O)NC(=O)[C@H](CC(N)=O)NC(=O)[C@H](CCC(=O)O)NC1=O (YIENCPKG-NH2; linker N-5 via X1) [listing 2 of 2 here] | 0 | <0.01 | 
17 | CC[C@H](C)[C@@H]1NC(=O)[C@H](Cc2ccc(O)cc2)NC(=O)CCSSC[C@@H](C(=O)N2CCC[C@H]2C(=O)N[C@@H](CCCCN)C(=O)NCC(N)=O)NC(=O)[C@H](CC(N)=O)NC(=O)[C@H](CCC(=O)O)NC1=O | 0.1 | 9.1 | 
